The test system of one experiment is A2780. The experiment in a line: Cytotoxicity against human A2780 cells. The class given is functional, cell-based.
The test system of another experiment is Bel-7402. The experiment can be described thus: Cytotoxicity against human Bel7402 cells. The class given is functional, cell-based.
Another experiment concerns BGC-823. The experiment can be described thus: Cytotoxicity against human BGC823 cells. The class given is functional, cell-based.
The subject of the next experiment is A549. The experiment can be described thus: Cytotoxicity against human A549 cells. The class given is functional, cell-based.
Experiment [1] can be described thus: Antiinflammatory activity in rat PMNC assessed as inhibition of platelet activating factor-induced beta-glucuronidase release at 10 uM treated 15 mins before PAF challenge. Also noted: scale not given: the % may be the effect or the level left. The class given is functional. A digest of the protocol: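 Rat PMN suspension (2.5 × 10^6 cells/mL) preincubated with sample (stock 0.1 M in DMSO, diluted in RPMI-1640) 15 min at 37 °C, then cytochalasin B 5 min, then PAF; stopped on ice after 10 min. Supernatant incubated with phenolphthalein glucuronic acid in 0.1 M HOAc buffer pH 4.6, 37 °C, 18 h; NaOH added, A550 read; inhibitory ratio versus PAF and control wells; ginkgolide B reference.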

A further experiment concerns HCT-8. The experiment in a line: Cytotoxicity against human HCT8 cells. It is filed as functional, cell-based.

Active and inactive are the calls of the source. The calls are words filed in the database; no cut-off is given here.

As to `C=CCC1=C[C@]2(O)C[C@H](C(C)(C)O)OC2=CC1=O`, the outcome in the experiment with A2780, in the experiment on Bel-7402, in the experiment with BGC-823, with A549 and in the experiment with HCT-8 was inactive. For the same molecule, in experiment [1], the Activity worked out at 4.8%.
In the case of `C=CC[C@@H]1C[C@]2(O)C[C@H](C(C)(C)O)OC2=CC1=O` [ILLIFUNONE C], the result in the experiment with A2780, in the experiment with Bel-7402, with BGC-823, in the experiment with A549 and with HCT-8 was inactive. In addition, the Activity in experiment [1] is recorded as -9.4%.
For `C=CC[C@H]1C[C@]2(O)C[C@H](C(C)(C)O)OC2=CC1=O` [ILLIFUNONE D], the result in the experiment with A2780, with Bel-7402, in the experiment with BGC-823, with A549 and with HCT-8 was inactive. For the same molecule, the Activity in experiment [1] came out at 18%.
For `C=CCC1=C[C@]2(O)C[C@@H](O)C(C)(C)[C@H](C1=O)C2=O` [ILLIOLIGANONE A], the result with A2780, with Bel-7402, in the experiment with BGC-823, in the experiment on A549 and in the experiment on HCT-8 was inactive. The Activity in experiment [1] was -7.7%.
Take `C=CC[C@@]12C=C(C[C@H](O)C(C)(C)O)C(=O)C=C1OCO2` [ILLIOLIGANONE B]: the result with A2780, in the experiment on Bel-7402, in the experiment on BGC-823, with A549 and in the experiment on HCT-8 was inactive. For the same molecule, the Activity in experiment [1] was 33.8%.
In the case of `C=CC[C@]1(C[C@H](O)C(C)(C)O)C=C2OCOC2=CC1=O` [ILLIOLIGANONE C], the result in the experiment on A2780, in the experiment on Bel-7402, in the experiment on BGC-823, with A549 and in the experiment with HCT-8 was inactive. Moreover, in experiment [1], the Activity was determined as 20.1%.
Turning to `C[C@@H]1CC[C@@]2(O)[C@]13C[C@@H](OC(=O)[C@@H]3O)[C@@]1(O)C(=O)OC[C@@]21C` [NEOMAJUCIN], the outcome with A2780, in the experiment with Bel-7402, with BGC-823, with A549 and with HCT-8 was inactive. In addition, in experiment [1], the Activity came to 22.4%.
Consider `CO[C@]12OC[C@@]3(C)[C@@]4(O)CC[C@@H](COC(=O)c5ccccc5)[C@]4(C[C@@H](O1)[C@@]3(O)CO)[C@H]2O` [OLIGANDRIORTHOLACTONE], for which the outcome in the experiment with A2780, in the experiment on Bel-7402, with BGC-823, with A549 and in the experiment on HCT-8 was inactive. Also, the Activity in experiment [1] is reported as 15.8%.

Values taken from ChEMBL document CHEMBL1152972, “Rearranged prenylated C6-C3 compounds and a highly oxygenated seco-prezizaane-type sesquiterpene from the stem bark of Illicium oligandrum” (2009).
